Active and inactive are the calls of the source. The calls are words filed in the database; no cut-off is given here.
What was measured:
[1] = molecular target: T1, Cystic fibrosis transmembrane conductance regulator (Homo sapiens, UniProt P13569); assay: Activation of CFTR in human primary bronchial epithelial cells assessed as increase in forskolin-stimulated short-circuit current at 0.1 uM preincubated for 10 mins followed by forskolin addition by voltage clamp method
[2] = molecular target: T1, Cystic fibrosis transmembrane conductance regulator; assay: Activation of CFTR in human primary bronchial epithelial cells assessed as increase in short-circuit current up to 10 uM measured after 10 mins in absence of forskolin by voltage clamp method
Mus musculus [3] = assay: Induction of tear secretion in mouse assessed as minimum compound concentration required to show maximum effect administered as single topical dose at 1 to 3 hrs post dose by phenol red thread test; format: functional
Procedure, shortened: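 Dose-response in mice: single ocular doses of varied amounts (down to 25 pmol) in 2.5 μL ophthalmic vehicle to both eyes, vehicle control. Tear volume by phenol red thread (10 s, lateral canthus, isoflurane anesthesia) before and at timed points after dosing; 5 mice, 10 eyes per condition.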

Mus musculus [4] = assay: Induction of tear secretion in mouse at 250 pmol administered as single topical dose after 12 to 24 hrs by phenol red thread test; format: functional
Procedure, shortened: (§1)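 Mice 8–12 weeks (25–35 g); single ocular dose of 250 pmol (100 μM) in 2.5 μL vehicle (0.3% CMC in Ringer's), both eyes treated identically, vehicle control. Tear volume by phenol red thread, 10 s in lateral canthus under isoflurane, before and at set times after dosing. 5 mice, 10 eyes per condition; two-way ANOVA with Dunnett test.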

Mus musculus [5] = assay: Induction of tear secretion in mouse at 250 pmol administered as single topical dose up to 8 hrs by phenol red thread test; format: functional; procedure, shortened: as §1
Mus musculus [6] = assay: Induction of tear secretion in mouse lacking functional CFTR up to 250 pmol administered as single topical dose up to 6 hrs by phenol red thread test; conditions: in vivo, topical_or_ocular
Procedure, shortened: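 CF mice lacking functional CFTR; single ocular dose of 250 pmol in 2.5 μL ophthalmic vehicle, both eyes, vehicle control. Tear volume by phenol red thread 10 s in lateral canthus under isoflurane, measured before and at timed points after dosing. 5 mice, 10 eyes per condition.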

T1 sequence (P13569 whole entry, looked up): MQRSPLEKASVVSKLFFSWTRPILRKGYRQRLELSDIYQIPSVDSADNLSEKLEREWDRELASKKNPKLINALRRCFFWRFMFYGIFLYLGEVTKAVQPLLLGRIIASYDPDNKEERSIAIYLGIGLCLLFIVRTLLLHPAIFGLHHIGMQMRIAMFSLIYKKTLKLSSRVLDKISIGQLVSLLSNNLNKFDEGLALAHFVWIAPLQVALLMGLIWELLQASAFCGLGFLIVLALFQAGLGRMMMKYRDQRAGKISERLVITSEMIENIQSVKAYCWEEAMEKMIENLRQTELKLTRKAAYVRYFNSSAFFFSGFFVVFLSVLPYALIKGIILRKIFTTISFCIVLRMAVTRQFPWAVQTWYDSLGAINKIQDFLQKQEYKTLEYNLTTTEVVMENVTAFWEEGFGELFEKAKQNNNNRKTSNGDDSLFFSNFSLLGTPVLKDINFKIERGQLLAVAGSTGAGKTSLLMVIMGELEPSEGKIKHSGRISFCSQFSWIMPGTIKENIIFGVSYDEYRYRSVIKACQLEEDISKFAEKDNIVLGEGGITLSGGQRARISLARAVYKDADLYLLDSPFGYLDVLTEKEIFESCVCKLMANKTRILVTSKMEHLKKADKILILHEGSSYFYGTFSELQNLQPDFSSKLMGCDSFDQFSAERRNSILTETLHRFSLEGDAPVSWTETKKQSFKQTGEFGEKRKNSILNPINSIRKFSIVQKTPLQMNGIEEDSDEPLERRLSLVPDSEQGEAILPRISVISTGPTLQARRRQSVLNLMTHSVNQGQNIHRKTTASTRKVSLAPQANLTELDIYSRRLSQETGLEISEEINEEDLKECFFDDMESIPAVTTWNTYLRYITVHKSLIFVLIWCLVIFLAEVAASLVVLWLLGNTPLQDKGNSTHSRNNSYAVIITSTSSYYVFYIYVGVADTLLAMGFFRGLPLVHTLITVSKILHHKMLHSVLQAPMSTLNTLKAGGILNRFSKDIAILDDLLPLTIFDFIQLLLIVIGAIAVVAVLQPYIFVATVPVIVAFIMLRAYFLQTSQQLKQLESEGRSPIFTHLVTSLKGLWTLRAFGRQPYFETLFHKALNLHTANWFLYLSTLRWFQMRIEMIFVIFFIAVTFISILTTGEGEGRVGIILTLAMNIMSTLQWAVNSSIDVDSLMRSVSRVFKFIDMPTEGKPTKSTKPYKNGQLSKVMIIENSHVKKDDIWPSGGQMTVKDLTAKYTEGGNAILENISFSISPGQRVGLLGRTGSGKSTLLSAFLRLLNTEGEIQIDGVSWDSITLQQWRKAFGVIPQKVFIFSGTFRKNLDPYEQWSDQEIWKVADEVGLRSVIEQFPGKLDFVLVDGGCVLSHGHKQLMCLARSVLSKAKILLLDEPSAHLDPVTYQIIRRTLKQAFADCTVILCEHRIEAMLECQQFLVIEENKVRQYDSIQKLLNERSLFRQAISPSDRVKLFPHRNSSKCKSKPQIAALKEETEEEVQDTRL

With `CNc1nc(Nc2ccccc2)nc(OCC(F)(F)C(F)F)n1` the Activity [1] was “Active”, the Activity [2] was “inactive” and the Activity (Mus musculus [3]) was 25 pmol. For the same molecule, the Activity (Mus musculus [4]) was “inactive”, the Activity (Mus musculus [5]) was “Active” and the Activity (Mus musculus [6]) was “Non-Toxic”.
